How the values were obtained:
Conditions in all cases: in vivo
Mus musculus [1] = species on record: Mus musculus; assay: Biodistribution of [225Ac]-labeled compound in normal mice liver after 4 hr; type: ADME, organism-based
Mus musculus [2] = species on record: Mus musculus; assay: Biodistribution of [225Ac]-labeled compound in normal mice heart after 120 hr; type: ADME, organism-based
Mus musculus [3] = species on record: Mus musculus; assay: Biodistribution of [225Ac]-labeled compound in normal mice blood after 24 hr; type: ADME, organism-based
Mus musculus [4] = species on record: Mus musculus; assay: Biodistribution of [225Ac]-labeled compound in normal mice spleen after 24 hr; type: ADME, organism-based
Mus musculus [5] = species on record: Mus musculus; assay: Biodistribution of [225Ac]-labeled compound in normal mice spleen after 4 hr; type: ADME, organism-based
Mus musculus [6] = species on record: Mus musculus; assay: Biodistribution of [225Ac]-labeled compound in normal mice bone after 1 hr; type: ADME, organism-based, Bone element
Mus musculus [7] = species on record: Mus musculus; assay: Biodistribution of [225Ac]-labeled compound in normal mice liver after 1 hr; type: ADME, organism-based
Mus musculus [8] = species on record: Mus musculus; assay: Biodistribution of [225Ac]-labeled compound in normal mice kidney after 24 hr; type: ADME, organism-based
Mus musculus [9] = species on record: Mus musculus; assay: Biodistribution of [225Ac]-labeled compound in normal mice blood after 120 hr; type: ADME, organism-based
Mus musculus [10] = species on record: Mus musculus; assay: Biodistribution of [225Ac]-labeled compound in normal mice liver after 24 hr; type: ADME, organism-based
Mus musculus [11] = species on record: Mus musculus; assay: Biodistribution of [225Ac]-labeled compound in normal mice bone after 120 hr; type: ADME, organism-based, Bone element
Mus musculus [12] = species on record: Mus musculus; assay: Biodistribution of [225Ac]-labeled compound in normal mice heart after 1 hr; type: ADME, organism-based
Mus musculus [13] = species on record: Mus musculus; assay: (§1) Biodistribution of [225Ac]-labeled compound in normal mice kidney after 120 hr; type: ADME, organism-based
Summary of the method: (§2)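 Normal female BALB/c mice received 2.5 µCi of 225Ac complex in 200 µL MES buffer (pH 6.2) by tail-vein injection. All complexes except Ac-acetate were Chelex-purified (0.1 M NH4OAc, pH 5.0) beforehand. Three to five animals were killed per time point. Tissues were weighed and counted for 225Ac 4 h later to allow nuclear equilibration, against external standards from the dose dilutions. Results are expressed as %ID/g.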

Mus musculus [14] = species on record: Mus musculus; assay: Biodistribution of [225Ac]-labeled compound in normal mice blood after 1 hr; type: ADME, organism-based
Mus musculus [15] = species on record: Mus musculus; assay: Biodistribution of [225Ac]-labeled compound in normal mice bone after 24 hr; type: ADME, organism-based, Bone element
Mus musculus [16] = species on record: Mus musculus; assay: Biodistribution of [225Ac]-labeled compound in normal mice heart after 24 hr; type: ADME, organism-based
Mus musculus [17] = species on record: Mus musculus; assay: Biodistribution of [225Ac]-labeled compound in normal mice spleen after 120 hr; type: ADME, organism-based
Mus musculus [18] = species on record: Mus musculus; assay: Biodistribution of [225Ac]-labeled compound in normal mice bone after 4 hr; type: ADME, organism-based, Bone element
Mus musculus [19] = species on record: Mus musculus; assay: Biodistribution of [225Ac]-labeled compound in normal mice heart after 4 hr; type: ADME, organism-based
Mus musculus [20] = species on record: Mus musculus; assay: Biodistribution of [225Ac]-labeled compound in normal mice liver after 120 hr; type: ADME, organism-based
Mus musculus [21] = species on record: Mus musculus; assay: Biodistribution of [225Ac]-labeled compound in normal mice kidney after 1 hr; type: ADME, organism-based
Mus musculus [22] = species on record: Mus musculus; assay: Biodistribution of [225Ac]-labeled compound in normal mice kidney after 4 hr; type: ADME, organism-based; summary of the method: as §2
Mus musculus [23] = species on record: Mus musculus; assay: Biodistribution of [225Ac]-labeled compound in normal mice blood after 4 hr; type: ADME, organism-based
Mus musculus [24] = species on record: Mus musculus; assay: Biodistribution of [225Ac]-labeled compound in normal mice spleen after 1 hr; type: ADME, organism-based
Mus musculus [25] = species on record: Mus musculus; assay: as §1; type: ADME, organism-based; remark: listed apart in the source

| Compound | ID/g (Mus musculus [1]) [%] | ID/g (Mus musculus [2]) [%] | ID/g (Mus musculus [3]) [%] | ID/g (Mus musculus [4]) [%] | ID/g (Mus musculus [5]) [%] | ID/g (Mus musculus [6]) [%] | ID/g (Mus musculus [7]) [%] | ID/g (Mus musculus [8]) [%] | ID/g (Mus musculus [9]) [%] | ID/g (Mus musculus [10]) [%] | ID/g (Mus musculus [11]) [%] | ID/g (Mus musculus [12]) [%] | ID/g (Mus musculus [14]) [%] | ID/g (Mus musculus [15]) [%] | ID/g (Mus musculus [16]) [%] | ID/g (Mus musculus [17]) [%] | ID/g (Mus musculus [18]) [%] | ID/g (Mus musculus [19]) [%] | ID/g (Mus musculus [20]) [%] | ID/g (Mus musculus [21]) [%] | further results |
| --- | --- | --- | --- | --- | --- | --- | --- | --- | --- | --- | --- | --- | --- | --- | --- | --- | --- | --- | --- | --- | --- |
| O=C(O)CN(CC(=O)O)[C@H](Cc1ccc([N+](=O)[O-])cc1)CN(CC(=O)O)[C@@H]1CCCC[C@H]1N(CC(=O)O)CC(=O)O | 12.9 | 0.6 | < 0.01 | 0.63 | 0.4 | 4.34 | 8.85 | 1.71 | < 0.01 | 12.8 | 4.18 | 1.99 | 0.86 | 4.65 | 0.43 | 5.41 | 4.44 | 1.51 | 23.9 | 4.55 | ID/g (Mus musculus [13]): 1.51%; ID/g (Mus musculus [22]): 3.36%; ID/g (Mus musculus [23]): < 0.01%; ID/g (Mus musculus [24]): 0.71% |
| O=C(O)CN1CCN(CC(=O)O)CCN(CC(=O)O)CCN(CC(=O)O)CCN(CC(=O)O)CC1 | 16.4 | 0.39 | < 0.01 | 0.8 | 0.59 | 1.75 | 12 | 1.64 | < 0.01 | 14.7 | 1.6 | 2.65 | 1.33 | 1.51 | 0.68 | 1.63 | 1.6 | 2.34 | 22.3 | 5.6 | ID/g (Mus musculus [13]): 1.28%; ID/g (Mus musculus [22]): 3.47%; ID/g (Mus musculus [23]): < 0.01%; ID/g (Mus musculus [24]): 0.83% |
| O=C(O)CN1CCN(CC(=O)O)CCN(CC(=O)O)CCN(CC(=O)O)CCN(CC(=O)O)CCN(CC(=O)O)CC1 | 0.23 | 0.03 | < 0.01 | 0.03 | 0.027 | 0.06 | 0.17 | 0.43 | < 0.01 | 0.19 | 0.02 | 0.06 | 0.03 | < 0.01 | < 0.01 | 0.03 | 0.025 | 0.032 | 0.26 | 0.72 | ID/g (Mus musculus [25]): 0.25%; ID/g (Mus musculus [22]): 0.71%; ID/g (Mus musculus [23]): < 0.01%; ID/g (Mus musculus [24]): 0.05% |
| O=C(O)CN1CCN(CC(=O)O)CCN(CC(=O)O)C(Cc2ccc([N+](=O)[O-])cc2)CN(CC(=O)O)CC1 (stereo unspecified) | 2.04 | 0.11 | < 0.01 | 0.03 | 0.04 | 1.54 | 1.15 | 0.48 | < 0.01 | 1.29 | 2.87 | 0.16 | 0.24 | 0.98 | 0.04 | 0.03 | 1.76 | 0.12 | 3.29 | 1.23 | ID/g (Mus musculus [25]): 0.27%; ID/g (Mus musculus [22]): 0.8%; ID/g (Mus musculus [23]): < 0.01%; ID/g (Mus musculus [24]): 0.06% |

Source: ChEMBL document CHEMBL1132327, “Improved in vivo stability of actinium-225 macrocyclic complexes” (J Med Chem, 1999)
